ChEMBL document CHEMBL5058577, “EUbOPEN Chemogenomics Library 2 (Multiplex)” (2022)

Test system: HEK-293T
Assay: Multiplex assay against HEK293T
Format: toxicity, cell-based
Conditions: human
In short: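 Per cents of healthy-nucleus cells form the tubulin, mitochondrial-mass and membrane-permeability phenotype values. Live cells were stained at seeding with Hoechst33342, BioTracker Green Microtubule Cytoskeleton Dye, MitoTracker Red and Annexin V Alexa Fluor 680. After compound addition they were imaged on a CQ1 microscope at 37°C and 5% CO2, and CellPathfinder machine-learning gating split them into Hoechst high-intensity objects or normal cells, normal cells into healthy, pyknosed or fragmented nuclei, and pyknosed cells into mitotic or apoptotic.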

[1] = 12 h, 1 µM, compound concentration 1 uM, replicate 1
[2] = 12 h, 1 µM, compound concentration 1 uM, replicate 2
[3] = 12 h, 10 µM, compound concentration 10 uM, replicate 1
[4] = 12 h, 10 µM, compound concentration 10 uM, replicate 2
[5] = 24 h, 1 µM, compound concentration 1 uM, replicate 1
[6] = 24 h, 1 µM, compound concentration 1 uM, replicate 2
[7] = 24 h, 10 µM, compound concentration 10 uM, replicate 1
[8] = 24 h, 10 µM, compound concentration 10 uM, replicate 2
[9] = 48 h, 1 µM, compound concentration 1 uM, replicate 1
[10] = 48 h, 1 µM, compound concentration 1 uM, replicate 2
[11] = 48 h, 10 µM, compound concentration 10 uM, replicate 1
[12] = 48 h, 10 µM, compound concentration 10 uM, replicate 2

## CNC[C@H](O)c1ccc(O)c(O)c1 [EPINEPHRINE]
[1]
  Population Apoptotic (%): 20%
  Population Fragmented Nuclei (%): 6%
  Population Healthy Nuclei (%): 81%
  Population Hoechst High Intensity Objects (%): 7%
  Population Membrane Permeable-Phenotype (%): 0%
  Population Mitochondria Different-Phenotype (%): 31%
  Population Mitotic Cells (%): 80%
  Population Normal (%): 92%
  Population Pyknosed Nuclei (%): 11%
  Population Tubulin-Different-Phenotype (%): 26%
[2]
  Population Apoptotic (%): 56%
  Population Hoechst High Intensity Objects (%): 6%
  Population Mitochondria Different-Phenotype (%): 65%
  Population Mitotic Cells (%): 43%
  Population Normal (%): 93%
  Population Tubulin-Different-Phenotype (%): 27%
[3]
  Population Apoptotic (%): 55%
  Population Fragmented Nuclei (%): 12%
  Population Healthy Nuclei (%): 75%
  Population Hoechst High Intensity Objects (%): 9%
  Population Membrane Permeable-Phenotype (%): 1%
  Population Mitochondria Different-Phenotype (%): 65%
  Population Mitotic Cells (%): 44%
  Population Normal (%): 90%
  Population Pyknosed Nuclei (%): 11%
  Population Tubulin-Different-Phenotype (%): 39%
[4]
  Population Apoptotic (%): 56%
  Population Fragmented Nuclei (%): 11%
  Population Healthy Nuclei (%): 61%
  Population Hoechst High Intensity Objects (%): 40%
  Population Membrane Permeable-Phenotype (%): 0%
  Population Mitochondria Different-Phenotype (%): 62%
  Population Mitotic Cells (%): 43%
  Population Normal (%): 59%
  Population Pyknosed Nuclei (%): 26%
  Population Tubulin-Different-Phenotype (%): 25%
[5]
  Population Apoptotic (%): 19%
  Population Fragmented Nuclei (%): 9%
  Population Healthy Nuclei (%): 80%
  Population Hoechst High Intensity Objects (%): 5%
  Population Membrane Permeable-Phenotype (%): 0%
  Population Mitochondria Different-Phenotype (%): 25%
  Population Mitotic Cells (%): 80%
  Population Normal (%): 94%
  Population Pyknosed Nuclei (%): 9%
  Population Tubulin-Different-Phenotype (%): 21%
[6]
  Population Apoptotic (%): 36%
  Population Hoechst High Intensity Objects (%): 7%
  Population Membrane Permeable-Phenotype (%): 1%
  Population Mitochondria Different-Phenotype (%): 41%
  Population Mitotic Cells (%): 63%
  Population Normal (%): 92%
  Population Pyknosed Nuclei (%): 10%
  Population Tubulin-Different-Phenotype (%): 18%
[7]
  Population Apoptotic (%): 50%
  Population Fragmented Nuclei (%): 13%
  Population Healthy Nuclei (%): 75%
  Population Hoechst High Intensity Objects (%): 8%
  Population Membrane Permeable-Phenotype (%): 0%
  Population Mitochondria Different-Phenotype (%): 50%
  Population Mitotic Cells (%): 50%
  Population Normal (%): 91%
  Population Pyknosed Nuclei (%): 11%
  Population Tubulin-Different-Phenotype (%): 36%
[8]
  Population Apoptotic (%): 80%
  Population Fragmented Nuclei (%): 11%
  Population Healthy Nuclei (%): 71%
  Population Hoechst High Intensity Objects (%): 39%
  Population Mitochondria Different-Phenotype (%): 43%
  Population Mitotic Cells (%): 19%
  Population Normal (%): 60%
  Population Pyknosed Nuclei (%): 17%
  Population Tubulin-Different-Phenotype (%): 25%
[9]
  Population Apoptotic (%): 16%
  Population Fragmented Nuclei (%): 11%
  Population Healthy Nuclei (%): 81%
  Population Hoechst High Intensity Objects (%): 3%
  Population Membrane Permeable-Phenotype (%): 1%
  Population Mitochondria Different-Phenotype (%): 13%
  Population Mitotic Cells (%): 83%
  Population Normal (%): 96%
  Population Pyknosed Nuclei (%): 7%
  Population Tubulin-Different-Phenotype (%): 9%
[10]
  Population Apoptotic (%): 35%
  Population Fragmented Nuclei (%): 12%
  Population Healthy Nuclei (%): 78%
  Population Mitochondria Different-Phenotype (%): 24%
  Population Mitotic Cells (%): 64%
  Population Pyknosed Nuclei (%): 8%
  Population Tubulin-Different-Phenotype (%): 15%
[11]
  Population Apoptotic (%): 33%
  Population Fragmented Nuclei (%): 21%
  Population Healthy Nuclei (%): 72%
  Population Hoechst High Intensity Objects (%): 3%
  Population Membrane Permeable-Phenotype (%): 0%
  Population Mitochondria Different-Phenotype (%): 25%
  Population Mitotic Cells (%): 66%
  Population Normal (%): 96%
  Population Pyknosed Nuclei (%): 5%
  Population Tubulin-Different-Phenotype (%): 11%
[12]
  Population Apoptotic (%): 69%
  Population Fragmented Nuclei (%): 17%
  Population Healthy Nuclei (%): 67%
  Population Hoechst High Intensity Objects (%): 21%
  Population Mitochondria Different-Phenotype (%): 34%
  Population Mitotic Cells (%): 30%
  Population Normal (%): 78%
  Population Pyknosed Nuclei (%): 14%
  Population Tubulin-Different-Phenotype (%): 13%
